Measurements: ChEMBL document CHEMBL1124179, “Nucleotide derivatives of 2,7-diaminomitosene” (1988)

What was measured:
[1] = tested on: L1210; assay: Uptake of a initial concentration of 100 ug/mL of compound in medium by L1210 cells after 10 min expressed as drug concentration in cells; assay type: functional, cell-based; settings: Mus musculus
Procedure, shortened: (§1)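 Cultured L1210 leukemia cells were incubated with drug in medium for set times. Cells were then washed in phosphate buffered saline and lysed by sonication in distilled water. Drug in the lysate was measured by HPLC on a short C18 column with methanol-water (65:35), against a peak-height standard curve that was linear over the range. Experiments were run in duplicate.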

[2] = tested on: L1210; assay: Uptake of a initial concentration of 100 ug/mL of compound in medium by L1210 cells after 30 min expressed as drug concentration in cells; assay type: functional, cell-based; settings: Mus musculus; procedure, shortened: as §1
[3] = tested on: L1210; assay: Uptake of a initial concentration of 100 ug/mL of compound in medium by L1210 cells after 60 min expressed as drug concentration in cells; assay type: functional, cell-based; settings: Mus musculus; procedure, shortened: as §1
[4] = tested on: L1210; assay: Uptake of a initial concentration of 10 ug/mL of compound in medium by L1210 cells after 30 min expressed as drug concentration in cells; assay type: functional, cell-based; settings: Mus musculus; procedure, shortened: as §1
[5] = tested on: L1210; assay: Uptake of a initial concentration of 10 ug/mL of compound in medium by L1210 cells after 60 min expressed as drug concentration in cells; assay type: functional, cell-based; settings: Mus musculus; procedure, shortened: as §1
[6] = tested on: L1210; assay: Inhibition of L1210 leukemia cells, after exposure to compound for period of 1 hr; assay type: functional; settings: Mus musculus, L1210, 1 h; read-out: ID50 (the source's name)
Procedure, shortened: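 Soft-agar colony-forming assay using L1210 murine lymphocytic leukemia cells at 4×10^4/mL. Drug exposure was either 1 h or continuous, with continuous dosing done by adding drug to the final plating medium (RPMI 1640, 10% fetal bovine serum, 1% penicillin/streptomycin, 0.3% agar). Read-out is percent survival of colony-forming cells, as the mean of six values (three plates in each of two experiments). ID50 is given as molar concentration.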

[7] = tested on: L1210; assay: Uptake of a initial concentration of 10 ug/mL of compound in medium by L1210 cells after 10 min expressed as drug concentration in cells; assay type: functional, cell-based; settings: Mus musculus; procedure, shortened: as §1
[8] = tested on: L1210; assay: The compound was evaluated for survival of L1210 cells, when compound was exposed for a period of 1 hr 1X (10e -5)M conc; assay type: functional, Mus musculus
Procedure, shortened: (§2)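 L1210 murine lymphocytic leukemia cells at 4×10^4/mL were exposed to drug for 1 h and then cloned in soft agar. The plating medium was RPMI 1640 with 10% fetal bovine serum, 1% penicillin-streptomycin and 0.3% agar. Read-out was percent survival of colony-forming cells, taken as the mean of six values (three plates in each of two experiments).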

[9] = tested on: L1210; assay: The compound was evaluated for survival of L1210 cells, when compound was exposed for a period of 1 hr 1X (10e -6)M conc; assay type: functional, Mus musculus; procedure, shortened: as §2
[10] = tested on: L1210; assay: The compound was evaluated for survival of L1210 cells, when compound was exposed for a period of 1 hr 1X (10e -7)Mconc; assay type: functional, Mus musculus; procedure, shortened: as §2
[11] = tested on: L1210; assay: The compound was evaluated for survival of L1210 cells, when compound was exposed for a period of 1 hr 5*(10e -5)M conc; assay type: functional, Mus musculus; procedure, shortened: as §2
[12] = tested on: L1210; assay: The compound was evaluated for survival of L1210 cells, when compound was exposed for a period of […] 1X (10e -7)M conc; assay type: functional, Mus musculus
Procedure, shortened: (§3)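 In a soft-agar colony-forming assay, L1210 murine lymphocytic leukemia cells (4×10^4/mL) were exposed to drug continuously, with drug added to the final plating medium. That medium was RPMI 1640 with 10% fetal bovine serum, 1% penicillin-streptomycin and 0.3% agar. Read-out was percent survival of colony-forming cells, given as the mean of six values (three plates, two experiments).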

[13] = tested on: L1210; assay: The compound was evaluated for survival of L1210 cells, when compound was exposed for a period of […] 1X (10e -8)Mconc; assay type: functional, Mus musculus; procedure, shortened: as §3
[14] = tested on: L1210; assay: The compound was evaluated for survival of L1210 cells, when compound was exposed for a period of […] 1X (10e -9)M conc; assay type: functional, Mus musculus; procedure, shortened: as §3
[15] = tested on: L1210; assay: The compound was evaluated for survival of L1210 cells, when compound was exposed for a period of […] 5*(10e -8)M conc; assay type: functional, Mus musculus; procedure, shortened: as §3

Row | Compound | Concentration [1] | Concentration [2] | Concentration [3] | Concentration [4] | Concentration [5] | IC50 [6] | Concentration [7] | Survival [8] | Survival [9] | Survival [10] | Survival [11] | Survival [12] | Survival [13] | Survival [14] | Survival [15]
1 | CC1=C(N)C(=O)c2c(COC(N)=O)c3n(c2C1=O)CC(N)C3OP(=O)(O)OC[C@H]1O[C@@H](n2ccc(=O)[nH]c2=O)[C@H](O)[C@@H]1O (some centres undefined) | 20 µg/mL | 20 µg/mL | 1 µg/mL | 1 µg/mL | 2.5 µg/mL | 13.3 µM | 8 µg/mL |  |  |  |  |  |  |  | 
2 | CC1=C(N)C(=O)c2c(COC(N)=O)c3n(c2C1=O)CC(N)C3OP(=O)(O)OC[C@H]1O[C@@H](n2cc(F)c(=O)[nH]c2=O)C[C@@H]1O (some centres undefined) |  |  |  |  |  | 14 µM |  |  |  |  |  |  |  |  | 
3 | CO[C@@]12[C@H](COC(N)=O)C3=C(C(=O)C(C)=C(N)C3=O)N1C[C@@H]1N[C@@H]12.O=c1[nH]c(=O)n([C@H]2C[C@H](O)[C@@H](CO)O2)cc1F |  |  |  |  |  |  |  | 1% | 48% | 100% | 2% | 3% | 70% | 84% | 42%
4 | CC1=C(N)C(=O)c2c(COC(N)=O)c3n(c2C1=O)CC(N)C3[18OH] (centres undefined) |  |  |  |  |  | 62 µM |  |  |  |  |  |  |  |  | 
5 | O=c1[nH]c(=O)n([C@H]2C[C@H](O)[C@@H](CO)O2)cc1F [FLOXURIDINE] |  |  |  |  |  |  |  | 92% | 94% | 98% | 89% | 62% | 76% | 100% | 68%
6 | CO[C@@]12[C@H](COC(N)=O)C3=C(C(=O)C(C)=C(N)C3=O)N1C[C@@H]1N[C@@H]12 [MITOMYCIN] |  |  |  |  |  | 3.1 µM |  | 1% | 52% | 89% | 2% | 7% | 100% | 98% | 73%
